This is a sample that favours compounds with a hit; in the whole collection about 2.6% have one here.
T cruzi inh: inhibitors of intracellular T. cruzi growth, primary screen, luminescence, NIH3T3 host cells; T. cruzi beta-gal in NIH3T3, 90 h; inhibition, % (test concentration not listed); hit rate 1.4% among 300,000;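 active = mean inhibition across valid replicates above about 55%, limit read from the data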;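 also: signal also drops with host cell toxicity which is not excluded here; 0% = plate median of DMSO wells and 100% = zero luminescence signal; higher percent means less beta-gal luminescence so fewer parasites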
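System – NIH/3T3 host cells with β-galactosidase reporter T. cruzi · Doses – single 50 nL compound addition per well in DMSO · Reagent – 5000 T. cruzi trypomastigotes/well · Medium – Low-serum DMEM with 2% FBS · Timing – ≥90 h infection period, 3 h prior cell attachment · Evaluation – parasite load inhibition, % · Technique – GalScreen luminescence, 60 min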
CHT PAM: CHT positive allosteric modulators, primary screen, cell-based, membrane potential dye, choline EC20; B-score at 10 µM; High affinity choline transporter 1 (Homo sapiens), Q9GZV3; AID 488977, 2010; CHT-expressing cells; hits give high values; LV-AA mutant CHT in HEK293 cells; hit rate 0.49% among 310,000;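 active = initial fluorescence not abnormally high and integrated response B-score, plate-corrected, over 3 SD above library mean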
Target sequence (Q9GZV3 whole entry, looked up): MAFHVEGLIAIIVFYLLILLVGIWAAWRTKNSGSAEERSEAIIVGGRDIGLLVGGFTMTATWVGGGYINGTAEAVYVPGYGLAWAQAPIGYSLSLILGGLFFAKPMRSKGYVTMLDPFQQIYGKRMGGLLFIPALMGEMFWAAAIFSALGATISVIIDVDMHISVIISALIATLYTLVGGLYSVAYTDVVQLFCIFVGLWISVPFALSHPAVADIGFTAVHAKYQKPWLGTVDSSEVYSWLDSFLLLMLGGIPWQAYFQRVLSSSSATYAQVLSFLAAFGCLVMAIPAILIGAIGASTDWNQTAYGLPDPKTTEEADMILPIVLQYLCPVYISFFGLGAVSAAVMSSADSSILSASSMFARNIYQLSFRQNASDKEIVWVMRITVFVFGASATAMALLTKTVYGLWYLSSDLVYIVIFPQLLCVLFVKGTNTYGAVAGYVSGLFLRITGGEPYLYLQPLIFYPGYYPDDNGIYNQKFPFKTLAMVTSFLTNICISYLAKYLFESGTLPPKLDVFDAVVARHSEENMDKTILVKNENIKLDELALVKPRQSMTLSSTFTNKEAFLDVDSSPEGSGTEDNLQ
CHT block: inhibitors of human choline transporter CHT; High affinity choline transporter 1 (Homo sapiens), Q9GZV3; CHT-expressing cells, membrane potential dye, choline response; hits give low values; B-score at 10 µM; hit rate 0.86% among 310,000; AID 488975, 2010;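 active = B-score over 3 SD under the library average, and starting fluorescence ratio not unusually high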;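 also: choline stimulus applied at its EC90 after an EC20 pre-addition; B-score computed on integrated fluorescence ratio after choline addition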
PolyA inh: polyadenylation inhibitors in yeast reporter cells, primary screen, luminescence, S. cerevisiae. S. cerevisiae SKY197-pL101 polyadenylation reporter, beta-gal luminescence; efflux-impaired pdr1/pdr3 knockout yeast; score 100 = 6 SD above DMSO. AID 1875, 2009. hit rate 0.02% among 300,000. activity score, % at 12 µM;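 active = lowest replicate activity score at least 50, where 100 means six control SD above control mean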;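 also: yeast exposed to compound for 9 h at 30 °C; higher score means more reporter readthrough which indicates perturbed polyadenylation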
CHT inh conf: CHT inhibitors, confirmation, cell-based, membrane potential dye, duplicate; AID 493221, 2011; shares compounds with CHT block; CHT activity remaining % of control (hits give low values), % at 10 µM; CHT-expressing cells, choline membrane potential dye; LV-to-AA substituted CHT, HEK293 cells; hit rate 70% among 2,400;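 active = choline transporter activity left, mean of duplicates at 10 µM, below buffer-only control mean minus 3 SD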;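 also: depolarization triggered by choline at its EC90 following an EC20 pre-addition; 0% = hemicholinium-3 full block and 100% = buffer-only control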
HEK293 CHT ctr: membrane potential effects in parental HEK293, counter-screen for CHT inhibitor project, cell-based, membrane potential dye; choline response; active = decrease or increase beyond buffer ±3SD; shares compounds with CHT block; hit rate 4% among 2,400; membrane potential ratio readout (active if shifted either direction beyond buffer ±3SD; no single direction) at 10 µM;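 also: parental cells lack the transporter so any hit is non-specific; ratio is peak minus trough fluorescence over baseline after EC90 choline challenge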
* hit, by the source's call; i = inactive; . = no result given.

SMILES	T cruzi inh	CHT PAM	CHT block	PolyA inh	CHT inh conf	HEK293 CHT ctr
CCn1cc(C(=O)N(CCC(C)C)c2c(N)n(Cc3ccccc3)c(=O)[nH]c2=O)c(=O)c2ccc(C)nc21	-11	i	-10*	4	50%*	i
CC(=O)c1ccc(-n2nncc2-c2ccc([N+](=O)[O-])cc2)cc1	-1	i	i	2	.	.
COc1cc([N+](=O)[O-])ccc1NC(=O)N1CCCCCC1	-3	i	i	-14	.	.
COc1ccc(-c2cn(Cc3ccc(C(=O)NCc4ccc(C)cc4)cc3)c(C(C)N)n2)cc1 (stereo not given)	42	i	i	38	.	.
Cc1ccc(CSCC(=O)N(C)CC(=O)Nc2c(Cl)cccc2Cl)cc1	-14	i	i	0	.	.
NS(=O)(=O)c1ccc(CCNCc2ccccc2OCc2ccc(Cl)cc2)cc1	16	i	-5.1*	-6	27%*	i
COc1cc2c(cc1OC)C(c1ccc([N+](=O)[O-])cc1)N(C(C)=O)CC2 (stereo not given)	-11	i	i	-8	.	.
O=C(CCCCCN1C(=O)[C@@H]2Cc3ccccc3CN2C1=O)Nc1cccc(F)c1	-8	i	i	1	.	.
Cc1cccc(N2CCN(C(=O)c3ccc(CNc4c(N5CCC(C)CC5)c(=O)c4=O)cc3)CC2C)c1 (stereo not given)	3	i	-5.4*	-1	70%*	i
COc1ccc2c(c1)sc1nc(=O)ccn12	-15	i	i	16	.	.
CCN(CC)S(=O)(=O)c1ccc(OC)c(NC(=S)Nc2ccc(C)c(C)c2)c1	10	i	-6*	16	53%*	i
O=C(Nc1cc(C(F)(F)F)ccc1-n1cncn1)c1ccc([N+](=O)[O-])o1	42	i	-6.1*	-10	33%*	i
Cc1ccc(C(=O)Nc2ncc([N+](=O)[O-])s2)cc1	36	i	-5.9*	-11	56%*	i
CN(C)CCCN(C(=O)c1ccc2c(c1)OCCO2)c1nc2ccc(Cl)cc2s1	42	i	i	-10	.	.
Cc1nc(Oc2ccccc2)c2ccccc2n1	4	i	-7*	7	i	i
CSc1nnc2n(-c3ccccc3)c(=O)c3c4c(sc3n12)CCC4	.	i	i	.	.	.
CCOc1cc(/C=C2/C(=O)ON=C2C)cc(Br)c1O	-12	i	-9.6*	-8	42%*	i
CCCN(CCC)CCCNC(=O)c1cn(C)c2ccc(S(=O)(=O)N(C)C3CCCCC3)cc2c1=O	17	i	i	19	.	.
CC(C)(C)C1CCc2onc(C(=O)Nc3ccc4c(c3)OCO4)c2C1 (stereo not given)	3	i	i	6	.	.
CC(=O)Nc1ccc(SCC(=O)c2cc(C)n(-c3ccccc3)c2C)cc1	-7	i	i	14	.	.
CS(=O)(=O)N(CC(=O)N1CCOCC1)c1cc(Cl)ccc1Cl	1	i	i	-4	.	.
COc1ccc(OC)c(S(=O)(=O)N2CCN(C(=O)CCc3ccccc3)CC2)c1	2	i	i	2	.	.
CC1(C(=O)NCCOc2ccccc2Cl)CC1(Cl)Cl (stereo not given)	11	i	i	-8	.	.
CC(C)(C)N/N=C/c1cc(Cl)cc([N+](=O)[O-])c1O	31	i	-5.8*	-40	59%*	i
O=C(CC1Oc2ccccc2NC1=O)NCc1ccccc1 (stereo not given)	-2	i	i	2	.	.
SMILES	T cruzi inh	CHT PAM	CHT block	PolyA inh	CHT inh conf	HEK293 CHT ctr
CC1=NC(C)(C)Cc2ccccc21	3	i	-10*	5	20%*	i
O=C(O)CC(NC(=O)c1sc2ccccc2c1Cl)c1ccc(OC2CCCC2)cc1 (stereo not given)	2	i	-5.2*	8	28%*	i
C=CCn1c(NCc2ccco2)nc2ccccc21	-7	i	i	3	.	.
Cc1noc(C)c1S(=O)(=O)N(Cc1ccccc1)C(C)C	29	i	i	-3	.	.
COc1ccccc1C(=O)NC(=O)CSc1nc(C)cs1	-2	i	i	-1	.	.
O=S(Cc1ccccc1)CC(O)(c1ccccc1)c1ccccc1 (stereo not given)	7	i	-5.1*	3	i	i
Cc1ccc(-c2nc3ncccc3o2)cc1NC(=O)c1ccccc1	3	i	-6.7*	-19	i	i
O=C(NCCC(=O)N1CCN(C(=O)c2ccco2)CC1)c1ccc(Br)cc1	-1	i	i	24	.	.
Cc1nccn1C(c1ccccc1)c1ccccc1	-5	i	i	-13	.	.
COC(=O)C1CN(C(=O)C(C)Oc2ccccc2Cl)c2ccccc2O1 (stereo not given)	3	i	-5.2*	4	71%*	i
Cc1nc(N2CCCCC2C)c2c(C)c(C(=O)Nc3ccccc3C(F)(F)F)sc2n1 (stereo not given)	29	i	-7.5*	23	i	i
Cc1ccc(NS(=O)(=O)c2ccc(NC(=O)c3ccc(-c4ccccc4)cc3)cc2)c(C)c1	-1	i	i	-5	.	.
CCOC(=O)N1CCN(C(=O)CNS(=O)(=O)c2c(C)cc(C)cc2C)CC1	-12	i	i	5	.	.
CCC(Sc1nc2ccncc2[nH]1)C(=O)Nc1cc(Cl)ccc1C (stereo not given)	-12	i	-5.9*	-1	i	i
CCn1c(SCc2nc3scc(-c4ccccc4)c3c(=O)[nH]2)nnc1-c1cccs1	14	i	-7.3*	-1	i	i
COc1ccc(C2(C)NC(=O)N(CC(=O)Nc3ccc(Br)cc3F)C2=O)cc1OC (stereo not given)	-5	i	i	10	.	.
CCc1ccccc1NC(=O)c1ccc(CN2CCC(Cc3ccccc3)CC2)cc1	43	i	-9.6*	-15	48%*	i
CCCOP(=O)(c1ccc(N(C)C)cc1)C(O)c1ccc(Br)cc1 (stereo not given)	0	i	-5.8*	-1	68%*	i
CC(NC(=O)Cn1nc(-c2ccccc2)c2ccccc2c1=O)c1ccccc1 (stereo not given)	2	i	-5.2*	1	69%*	i
CCc1cccc(CC)c1NC(=O)CSc1nnc(C2CC2)n1C	2	i	i	-2	.	.
Cc1ccccc1NC(=O)c1ccc(F)c(S(=O)(=O)NCC2CCCO2)c1 (stereo not given)	-24	i	-7.7*	2	21%*	i
COc1c(Cl)cc(Cl)cc1C(=O)Nc1ccc(CN2CCOCC2)cc1	-31	i	i	-20	.	.

Screening data (PubChem BioAssay)
